Assays:
[1] = (§1) Inhibition of almond seed N-Acetyl-beta-D-glucosaminidase at 1 mM after 90 mins by spectrophotometric analysis; design: species or system Prunus dulcis
Outline: (§2)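 Each enzyme was screened with inhibitor at a single concentration of 1 mM, and percent inhibition was recorded. Reported values are the average of three sets of assays.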

Prunus dulcis [2] = assay: as §1; outline: as §2
[3] = (§3) Inhibition of almond seed beta-glucosidase at 1 mM after 90 mins by spectrophotometric analysis; design: species or system Prunus dulcis; outline: as §2
Prunus dulcis [4] = assay: as §3; outline: as §2
[5] = (§4) Inhibition of almond seed alpha-mannosidase at 1 mM after 90 mins by spectrophotometric analysis; design: species or system Prunus dulcis; outline: as §2
Prunus dulcis [6] = assay: as §4; outline: as §2
[7] = (§5) Inhibition of almond seed beta-galactosidase at 1 mM after 90 mins by spectrophotometric analysis; design: species or system Prunus dulcis; outline: as §2
Prunus dulcis [8] = assay: as §5; outline: as §2
[9] = (§6) Inhibition of almond seed alpha-galactosidase at 1 mM after 90 mins by spectrophotometric analysis; design: species or system Prunus dulcis; outline: as §2
Prunus dulcis [10] = assay: as §6; outline: as §2
[11] = (§7) Inhibition of yeast alpha-glucosidase at 1 mM after 90 mins by spectrophotometric analysis; design: species or system Saccharomyces cerevisiae; outline: as §2
Saccharomyces cerevisiae = assay: as §7; outline: as §2
[12] = (§8) Inhibition of Geobacillus toebii BK1 alpha-galactosidase at 1 mM after 90 mins by spectrophotometric analysis; outline: as §2
Geobacillus toebii = assay: as §8; outline: as §2
[13] = Inhibition of yeast alpha-glucosidase after 90 mins by spectrophotometric analysis; design: species or system Saccharomyces cerevisiae
[14] = Inhibition of Geobacillus toebii BK1 alpha-galactosidase after 90 mins by spectrophotometric analysis
[15] = Competitive inhibition of yeast alpha-glucosidase after 90 mins by Lineweaver-Burke plot analysis; design: species or system Saccharomyces cerevisiae
[16] = Non-competitive inhibition of Geobacillus toebii BK1 alpha-galactosidase after 90 mins by Lineweaver-Burke plot analysis

| SMILES | Ki [1] | inhibition (Prunus dulcis [2]) [%] | Ki [3] | inhibition (Prunus dulcis [4]) [%] | Ki [5] | inhibition (Prunus dulcis [6]) [%] | Ki [7] | inhibition (Prunus dulcis [8]) [%] | Ki [9] | inhibition (Prunus dulcis [10]) [%] | Ki [11] | inhibition (Saccharomyces cerevisiae) [%] | Ki [12] | inhibition (Geobacillus toebii) [%] | IC50 [13] [µM] | IC50 [14] [µM] | Ki [15] [µM] | Ki [16] [µM] |
| --- | --- | --- | --- | --- | --- | --- | --- | --- | --- | --- | --- | --- | --- | --- | --- | --- | --- | --- |
| C[C@H]1CC[C@@H](O)[C@@H](CO)N1 | Not Active | < 50 | Not Active | < 50 | Not Active | < 50 | Not Active | < 50 | Not Active | < 50 | Not Active | < 50 | Not Active | < 50 | – | – | – | – |
| C[C@H]1CC[C@@H](O)[C@@H](C(=O)O)N1 | Not Active | < 50 | Not Active | < 50 | Not Active | < 50 | Not Active | < 50 | Not Active | < 50 | – | – | – | – | 1150 | 180 | 71 | 26 |

Reference: ChEMBL document CHEMBL1275387, “Intramolecular reductive cyclization strategy to the synthesis of (-)-6-methyl-3-hydroxy-piperidine-2-carboxylic acid, (+)-6-methyl-(2-hydroxymethyl)-piperidine-3-ol and their glycosidase inhibitory activity” (Bioorg Med Chem, 2010)
